Experimental data: ChEMBL document CHEMBL4184325, “Discovery of 4,7-Diamino-5-(4-phenoxyphenyl)-6-methylene-pyrimido[5,4- b]pyrrolizines as Novel Bruton's Tyrosine Kinase Inhibitors” (J Med Chem, 2018)

Key:
[1] = biological target: Tyrosine-protein kinase BTK (Homo sapiens, UniProt Q06187); assay: Inhibition of recombinant human BTK using Poly(Glu, Tyr) 4:1 as substrate after 1 hr by ELISA
[2] = biological target: Tyrosine-protein kinase BTK (Homo sapiens, UniProt Q06187, C481S); assay: Inhibition of recombinant full-length N-terminal His-tagged human BTK C481S mutant expressed in baculovirus infected Sf9 insect cells using Poly(Glu, Tyr) 4:1 as substrate after 1 hr by ELISA
[3] = biological target: Tyrosine-protein kinase Blk (Homo sapiens, UniProt P51451); assay: Inhibition of partial length human BLK expressed in bacteria assessed as residual activity at 1 uM relative to control
How it was run: (§1)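 KINOMEscan competition binding panel of 468 kinases with compound at 1 μM. Result is % control = (test − positive control signal)/(DMSO negative − positive control signal) × 100.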

[4] = biological target: Receptor tyrosine-protein kinase erbB-4 (Homo sapiens, UniProt Q15303); assay: Inhibition of partial length human ErbB4 expressed in bacteria assessed as residual activity at 1 uM relative to control; how it was run: as §1
[5] = biological target: Dual specificity mitogen-activated protein kinase kinase; MEK1/2 (Homo sapiens) (UniProt P36507+Q02750); assay: Inhibition of human MEK assessed as residual activity at 1 uM relative to control; format: protein assay; how it was run: as §1
[6] = Drug metabolism in rat liver microsomes treated with (S)-N-(4-Amino-6-methylene-5-(4-phenoxyphenyl)-7,8-dihydro-6H-pyrimido[5,4-b]pyrrolizin-7-yl)but-2-ynamide after 3 hrs; format: ADME, microsome
[7] = Drug metabolism in human liver microsomes treated with (S)-N-(4-Amino-6-methylene-5-(4-phenoxyphenyl)-7,8-dihydro-6H-pyrimido[5,4-b]pyrrolizin-7-yl)but-2-ynamide after 3 hrs; format: ADME, microsome
[8] = Drug metabolism in human liver microsomes treated with (S)-N-(4-Amino-6-methylene-5-(4-phenoxyphenyl)-7,8-dihydro-6H-pyrimido[5,4-b]pyrrolizin-7-yl)acrylamide after 3 hrs; format: ADME, microsome
[9] = Drug metabolism in rat liver microsomes treated with (S)-N-(4-Amino-6-methylene-5-(4-phenoxyphenyl)-7,8-dihydro-6H-pyrimido[5,4-b]pyrrolizin-7-yl)acrylamide after 3 hrs; format: ADME, microsome
[10] = Drug metabolism in mouse liver microsomes treated with (S)-N-(4-Amino-6-methylene-5-(4-phenoxyphenyl)-7,8-dihydro-6H-pyrimido[5,4-b]pyrrolizin-7-yl)but-2-ynamide after 3 hrs; format: ADME, microsome
[11] = Drug metabolism in mouse liver microsomes treated with (S)-N-(4-Amino-6-methylene-5-(4-phenoxyphenyl)-7,8-dihydro-6H-pyrimido[5,4-b]pyrrolizin-7-yl)acrylamide after 3 hrs; format: ADME, microsome
Rattus norvegicus [12] = assay: AUC (0 to infinity) in rat at 3 mg/kg, po; format: ADME, organism-based; design: dose 3 mg/kg, time infinity, route oral; settings: in vivo
How it was run: (§2)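 Rats dosed orally at 3 mg/kg; vehicle DMSO, Tween 80, normal saline; values are the average of three determinations.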

TMD8 = assay: Antiproliferative activity against human TMD8 cells after 72 hrs by MTT assay; format: functional, cell-based; settings: TMD8, 72 h
How it was run: (§3)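 Cells grown in RPMI-1640 with FBS at 37 °C, 5% CO2. Seeded and grown 2 h, then treated with various concentrations in PBS solution, each in triplicate, and cultured a further 72 h. Viability read by MTT. IC50 from the Logit method, given as mean ± SD of three independent determinations.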

Ramos = assay: Antiproliferative activity against human Ramos cells after 72 hrs by MTT assay; format: functional, cell-based; how it was run: as §3
Mus musculus = assay: Toxicity in CB17 SCID nude mouse xenografted with human TMD8 cells assessed as change in body weight at 25 mg/kg, po qd administered for 13 consecutive days measured during compound dosing up to day 17 post dose; format: organism-based; settings: in vivo
[13] = (§4) Oral bioavailability in rat at 3 mg/kg; format: ADME, organism-based; settings: in vivo
How it was run: (§5)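 Rats were given compound at 1 mg/kg iv or 3 mg/kg po. Vehicle was DMSO, Tween 80 and normal saline. Values are the average of three determinations.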

Rattus norvegicus [14] = assay: Volume of distribution at steady state in rat at 1 mg/kg, iv; format: ADME, organism-based; settings: in vivo; how it was run: as §5
Rattus norvegicus [15] = assay: Half life in rat at 1 mg/kg, iv; format: ADME, organism-based; settings: in vivo
How it was run: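 Rats given 1 mg/kg intravenously; vehicle DMSO, Tween 80, normal saline; values are the average of three determinations.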

[16] = Cmax in rat at 3 mg/kg, po; format: ADME, organism-based; design: dose 3 mg/kg, route oral; settings: in vivo; how it was run: as §2
[17] = Tmax in rat at 3 mg/kg, po; format: ADME, organism-based; settings: in vivo; how it was run: as §5
Rattus norvegicus [18] = assay: as §4; format: ADME, organism-based; settings: in vivo; how it was run: as §5
[19] = Drug metabolism in mouse liver microsomes assessed as (S)-4-(4-(4,7-diamino-6-methylene-7,8-dihydro-6H-pyrimido[5,4-b]pyrrolizin-5-yl)phenoxy)phenol formation after 3 hrs; format: ADME, microsome
[20] = Drug metabolism in mouse liver microsomes assessed as (S)-N-(4-amino-5-(4-(4-hydroxyphenoxy)phenyl)-6-methylene-7,8-dihydro-6H-pyrimido[5,4-b]pyrrolizin-7-yl)but-2-ynamide formation after 3 hrs; format: ADME, microsome
[21] = Drug metabolism in rat liver microsomes assessed as (S)-N-(4-amino-5-(4-(4-hydroxyphenoxy)phenyl)-6-methylene-7,8-dihydro-6H-pyrimido[5,4-b]pyrrolizin-7-yl)but-2-ynamide formation after 3 hrs; format: ADME, microsome
[22] = Drug metabolism in mouse liver microsomes assessed as (S)-N-(4-amino-6-methylene-5-(4-phenoxyphenyl)-7,8-dihydro-6H-pyrimido[5,4-b]pyrrolizin-7-yl)-4-hydroxybut-2-ynamide formation after 3 hrs; format: ADME, microsome
[23] = Drug metabolism in rat liver microsomes assessed as (S)-N-(4-amino-6-methylene-5-(4-phenoxyphenyl)-7,8-dihydro-6H-pyrimido[5,4-b]pyrrolizin-7-yl)-4-hydroxybut-2-ynamide formation after 3 hrs; format: ADME, microsome
[24] = Drug metabolism in human liver microsomes assessed as (S)-N-(4-amino-6-methylene-5-(4-phenoxyphenyl)-7,8-dihydro-6H-pyrimido[5,4-b]pyrrolizin-7-yl)-4-hydroxybut-2-ynamide formation after 3 hrs; format: ADME, microsome
[25] = Drug metabolism in rat liver microsomes assessed as (S)-N-(4-amino-5-(4-(4-hydroxyphenoxy)phenyl)-6-methylene-7,8-dihydro-6H-pyrimido[5,4-b]pyrrolizin-7-yl)-4-hydroxybut-2-ynamide formation after 3 hrs; format: ADME, microsome
[26] = Drug metabolism in human liver microsomes assessed as (S)-N-(4-amino-5-(4-(4-hydroxyphenoxy)phenyl)-6-methylene-7,8-dihydro-6H-pyrimido[5,4-b]pyrrolizin-7-yl)-4-hydroxybut-2-ynamide formation after 3 hrs; format: ADME, microsome
[27] = Drug metabolism in rat liver microsomes assessed as (S)-N-(4-amino-5-(4-hydroxyphenyl)-6-methylene-7,8-dihydro-6H-pyrimido[5,4-b]pyrrolizin-7-yl)but-2-ynamide formation after 3 hrs; format: ADME, microsome
[28] = Drug metabolism in human liver microsomes assessed as (S)-N-(4-amino-5-(4-hydroxyphenyl)-6-methylene-7,8-dihydro-6H-pyrimido[5,4-b]pyrrolizin-7-yl)but-2-ynamide formation after 3 hrs; format: ADME, microsome

Tyrosine-protein kinase BTK (Homo sapiens, UniProt Q06187), sequence (Q06187 whole entry): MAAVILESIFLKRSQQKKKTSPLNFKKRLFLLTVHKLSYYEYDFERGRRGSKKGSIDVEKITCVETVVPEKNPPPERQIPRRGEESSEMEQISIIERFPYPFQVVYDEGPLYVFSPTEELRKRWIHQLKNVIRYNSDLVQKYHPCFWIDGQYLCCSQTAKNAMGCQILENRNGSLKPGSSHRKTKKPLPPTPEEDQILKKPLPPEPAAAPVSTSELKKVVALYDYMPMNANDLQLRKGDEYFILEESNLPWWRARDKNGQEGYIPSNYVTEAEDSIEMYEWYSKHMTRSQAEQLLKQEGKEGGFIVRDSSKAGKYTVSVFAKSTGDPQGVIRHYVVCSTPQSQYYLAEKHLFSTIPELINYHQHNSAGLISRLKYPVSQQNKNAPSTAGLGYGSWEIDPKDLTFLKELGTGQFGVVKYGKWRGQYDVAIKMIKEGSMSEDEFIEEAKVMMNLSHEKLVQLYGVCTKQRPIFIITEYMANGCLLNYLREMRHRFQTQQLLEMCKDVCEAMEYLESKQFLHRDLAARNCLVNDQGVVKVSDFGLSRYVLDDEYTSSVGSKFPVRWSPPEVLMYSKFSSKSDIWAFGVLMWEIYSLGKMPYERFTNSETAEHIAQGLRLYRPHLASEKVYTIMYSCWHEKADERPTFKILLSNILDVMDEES
Tyrosine-protein kinase Blk, sequence (P51451 2-505 limits assumed): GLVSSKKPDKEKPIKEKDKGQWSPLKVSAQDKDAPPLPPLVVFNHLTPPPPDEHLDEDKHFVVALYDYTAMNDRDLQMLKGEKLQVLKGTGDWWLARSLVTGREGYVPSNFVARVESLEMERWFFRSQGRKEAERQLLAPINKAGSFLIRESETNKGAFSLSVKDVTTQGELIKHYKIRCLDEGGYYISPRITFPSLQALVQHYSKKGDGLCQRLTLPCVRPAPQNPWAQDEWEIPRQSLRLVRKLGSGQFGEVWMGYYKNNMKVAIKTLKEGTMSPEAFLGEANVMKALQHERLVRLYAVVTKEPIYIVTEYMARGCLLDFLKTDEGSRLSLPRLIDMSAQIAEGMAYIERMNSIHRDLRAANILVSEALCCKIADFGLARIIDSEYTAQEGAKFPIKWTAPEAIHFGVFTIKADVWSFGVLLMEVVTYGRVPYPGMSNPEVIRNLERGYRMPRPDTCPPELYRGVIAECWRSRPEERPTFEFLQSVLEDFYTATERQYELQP
Tyrosine-protein kinase BTK (Homo sapiens, UniProt Q06187, C481S), sequence (Q06187 2-659 C481S limits assumed): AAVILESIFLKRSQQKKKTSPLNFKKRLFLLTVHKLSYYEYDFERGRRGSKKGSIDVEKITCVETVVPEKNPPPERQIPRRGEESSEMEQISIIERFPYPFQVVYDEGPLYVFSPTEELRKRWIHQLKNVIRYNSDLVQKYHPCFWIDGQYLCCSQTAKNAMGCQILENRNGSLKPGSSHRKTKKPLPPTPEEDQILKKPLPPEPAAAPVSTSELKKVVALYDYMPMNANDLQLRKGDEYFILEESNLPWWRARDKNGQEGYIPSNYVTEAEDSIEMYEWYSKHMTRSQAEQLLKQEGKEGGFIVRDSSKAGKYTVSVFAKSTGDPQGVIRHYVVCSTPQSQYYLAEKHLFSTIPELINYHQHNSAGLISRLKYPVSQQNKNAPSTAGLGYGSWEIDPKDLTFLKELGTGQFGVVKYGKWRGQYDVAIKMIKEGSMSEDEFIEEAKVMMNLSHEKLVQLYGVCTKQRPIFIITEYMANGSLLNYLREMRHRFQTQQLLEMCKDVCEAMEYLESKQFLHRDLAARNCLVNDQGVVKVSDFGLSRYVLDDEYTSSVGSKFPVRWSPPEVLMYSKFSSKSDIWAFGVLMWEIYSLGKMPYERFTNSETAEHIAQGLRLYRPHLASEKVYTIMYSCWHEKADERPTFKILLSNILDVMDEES
Dual specificity mitogen-activated protein kinase kinase; MEK1/2 (Homo sapiens), sequence (P36507 whole entry, looked up): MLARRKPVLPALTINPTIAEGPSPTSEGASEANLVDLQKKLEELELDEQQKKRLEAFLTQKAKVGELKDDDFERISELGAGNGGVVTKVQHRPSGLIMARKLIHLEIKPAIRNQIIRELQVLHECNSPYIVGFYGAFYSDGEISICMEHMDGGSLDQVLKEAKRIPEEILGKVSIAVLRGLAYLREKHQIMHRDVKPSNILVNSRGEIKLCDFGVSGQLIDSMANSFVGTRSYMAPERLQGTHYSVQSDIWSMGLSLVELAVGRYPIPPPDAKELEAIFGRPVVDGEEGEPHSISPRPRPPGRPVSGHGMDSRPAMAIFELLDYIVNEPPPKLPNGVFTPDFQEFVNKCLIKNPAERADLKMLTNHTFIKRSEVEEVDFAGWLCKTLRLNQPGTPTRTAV
Dual specificity mitogen-activated protein kinase kinase; MEK1/2 (Homo sapiens), sequence (Q02750 whole entry, looked up): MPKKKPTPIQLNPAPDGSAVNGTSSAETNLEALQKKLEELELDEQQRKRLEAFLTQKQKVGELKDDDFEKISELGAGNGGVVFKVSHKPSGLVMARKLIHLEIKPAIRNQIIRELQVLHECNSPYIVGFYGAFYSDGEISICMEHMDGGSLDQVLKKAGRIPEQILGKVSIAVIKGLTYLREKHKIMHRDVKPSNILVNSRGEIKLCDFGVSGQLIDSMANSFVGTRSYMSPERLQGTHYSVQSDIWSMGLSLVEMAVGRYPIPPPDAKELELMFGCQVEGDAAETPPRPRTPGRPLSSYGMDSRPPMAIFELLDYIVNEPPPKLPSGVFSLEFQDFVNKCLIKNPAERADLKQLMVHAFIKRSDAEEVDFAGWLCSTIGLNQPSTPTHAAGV
Receptor tyrosine-protein kinase erbB-4, sequence (Q15303 whole entry): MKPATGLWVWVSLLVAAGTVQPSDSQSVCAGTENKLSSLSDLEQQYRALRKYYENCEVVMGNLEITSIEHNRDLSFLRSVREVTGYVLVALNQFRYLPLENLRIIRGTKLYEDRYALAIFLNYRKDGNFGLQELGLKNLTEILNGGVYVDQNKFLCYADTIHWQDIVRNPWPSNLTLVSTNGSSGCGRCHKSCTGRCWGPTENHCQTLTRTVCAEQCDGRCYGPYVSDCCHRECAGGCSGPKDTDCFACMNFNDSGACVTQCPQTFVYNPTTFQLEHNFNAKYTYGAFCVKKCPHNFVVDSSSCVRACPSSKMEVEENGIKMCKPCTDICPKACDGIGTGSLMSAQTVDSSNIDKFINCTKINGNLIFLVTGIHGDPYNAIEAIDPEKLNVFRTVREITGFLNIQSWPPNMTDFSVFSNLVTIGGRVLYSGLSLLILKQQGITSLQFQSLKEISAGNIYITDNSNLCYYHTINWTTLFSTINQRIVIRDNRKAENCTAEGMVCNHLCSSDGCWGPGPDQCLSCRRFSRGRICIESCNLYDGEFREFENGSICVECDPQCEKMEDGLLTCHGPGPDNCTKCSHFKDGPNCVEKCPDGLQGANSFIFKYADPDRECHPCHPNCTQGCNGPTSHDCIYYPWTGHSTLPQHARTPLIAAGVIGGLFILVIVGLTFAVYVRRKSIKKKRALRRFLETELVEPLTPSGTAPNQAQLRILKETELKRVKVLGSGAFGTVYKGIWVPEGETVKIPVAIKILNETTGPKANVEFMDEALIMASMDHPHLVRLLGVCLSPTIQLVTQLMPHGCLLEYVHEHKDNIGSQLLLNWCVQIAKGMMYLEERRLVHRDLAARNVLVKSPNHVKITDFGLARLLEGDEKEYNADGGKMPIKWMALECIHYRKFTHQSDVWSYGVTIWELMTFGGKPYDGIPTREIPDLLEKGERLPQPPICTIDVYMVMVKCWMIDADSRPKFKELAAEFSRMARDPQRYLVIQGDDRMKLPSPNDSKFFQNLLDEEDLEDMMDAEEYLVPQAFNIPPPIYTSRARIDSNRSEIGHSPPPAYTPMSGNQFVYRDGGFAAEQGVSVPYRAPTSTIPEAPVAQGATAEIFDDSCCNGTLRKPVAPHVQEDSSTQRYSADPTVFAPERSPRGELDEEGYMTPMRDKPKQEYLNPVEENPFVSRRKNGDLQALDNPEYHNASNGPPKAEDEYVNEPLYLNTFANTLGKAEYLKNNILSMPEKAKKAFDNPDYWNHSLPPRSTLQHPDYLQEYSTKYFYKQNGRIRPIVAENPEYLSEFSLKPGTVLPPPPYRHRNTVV

C=CC(=O)N[C@@H]1Cn2c(c(-c3ccc(C(=O)Nc4cc(C(F)(F)F)ccn4)cc3)c3c(N)ncnc32)C1=C
IC50 [1]: 0.8 nM

C=CC(=O)N[C@@H]1Cn2c(c(-c3ccc(Oc4ccc(F)cc4)cc3)c3c(N)ncnc32)C1=C
IC50 [1]: 2.2 nM

C=C1c2c(-c3ccc(Oc4ccccc4)cc3)c3c(N)ncnc3n2CC1N (stereo not drawn)
IC50 [1]: > 1000 nM

CCC(=O)NC1CCc2c(-c3ccc(Oc4ccccc4)cc3)c3c(N)ncnc3n2C1 (stereo not drawn)
IC50 [1]: 417 nM

C=CC(=O)NC1Cn2c(c(-c3ccc(Oc4ccccc4)cc3)c3c(N)ncnc32)C1=C (racemic)
IC50 [1]: 2.8 nM
IC50 [2]: 464 nM
Activity [3]: < 1%
Activity [4]: < 1%
Activity [5]: < 1%

C=C1c2c(-c3ccc(O)cc3)c3c(N)ncnc3n2C[C@H]1NC(=O)C#CC
Drug metabolism [6]: Metabolite_Detected
Drug metabolism [7]: Metabolite_Detected

C=CC(=O)N[C@@H]1Cn2c(c(-c3ccc(Oc4ccc(C(F)(F)F)cc4)cc3)c3c(N)ncnc32)C1=C
IC50 [1]: 7.4 nM

C=CC(=O)N[C@@H]1Cn2c(c(-c3ccc(C(=O)NCc4ccccn4)cc3)c3c(N)ncnc32)C1=C
IC50 [1]: 3.1 nM

C=CC(=O)N[C@@H]1Cn2c(c(-c3ccc(C(=O)N[C@@H](COC)c4ccccn4)cc3)c3c(N)ncnc32)C1=C
IC50 [1]: 4.3 nM

C=CC(=O)N[C@@H]1Cn2c(c(-c3ccc(O)cc3)c3c(N)ncnc32)C1=C
Drug metabolism [8]: Metabolite_Detected
Drug metabolism [9]: Metabolite_Detected

C=C1c2c(-c3ccc(Oc4ccc(O)cc4)cc3)c3c(N)ncnc3n2C[C@H]1NC(=O)C#CC
Drug metabolism [10]: Metabolite_Detected
Drug metabolism [6]: Metabolite_Detected
Drug metabolism [7]: Metabolite_Detected

C=CC(=O)N[C@@H]1Cn2c(c(-c3ccc(Oc4ccc(OC(F)(F)F)cc4)cc3)c3c(N)ncnc32)C1=C
IC50 [1]: 3.5 nM

C=C1c2c(-c3ccc(Oc4ccc(O)cc4)cc3)c3c(N)ncnc3n2C[C@H]1NC(=O)C#CCO
Drug metabolism [6]: Metabolite_Detected
Drug metabolism [7]: Metabolite_Detected

C=C1c2c(-c3ccc(Oc4ccccc4)cc3)c3c(N)ncnc3n2C[C@H]1NC(=O)C=CO
Drug metabolism [8]: Metabolite_Detected
Drug metabolism [9]: Metabolite_Detected
Drug metabolism [11]: Metabolite_Detected

C=CC(=O)N[C@@H]1Cn2c(c(-c3ccc(C(=O)N[C@@H](C)c4ccccn4)cc3)c3c(N)ncnc32)C1=C
IC50 [1]: 50.4 nM

C=CC(=O)NC1(C(=O)NC2Cn3c(c(-c4ccc(Oc5ccccc5)cc4)c4c(N)ncnc43)C2=C)CC1 (stereo not drawn)
IC50 [1]: 23.8 nM

C=CC(=O)NCCC(=O)NC1Cn2c(c(-c3ccc(Oc4ccccc4)cc3)c3c(N)ncnc32)C1=C (stereo not drawn)
IC50 [1]: 725 nM

C=CC(=O)N1CCC[C@@H](n2nc(-c3ccc(Oc4ccccc4)cc3)c3c(N)ncnc32)C1 [IBRUTINIB]
AUC (Rattus norvegicus [12]): 0.057 µg·h/mL
IC50 (TMD8): 10 nM
IC50 (Ramos): 920 nM
Activity (Mus musculus): Non-Toxic

C=C1c2c(-c3ccc(Oc4ccccc4)cc3)c3c(N)ncnc3n2C[C@H]1NC(=O)C(O)CO (stereo partly drawn)
Drug metabolism [8]: Metabolite_Detected
Drug metabolism [9]: Metabolite_Detected
Drug metabolism [11]: Metabolite_Detected

C=CC(=O)N[C@@H](C)C(=O)NC1Cn2c(c(-c3ccc(Oc4ccccc4)cc3)c3c(N)ncnc32)C1=C (stereo partly drawn)
IC50 [1]: 40.1 nM

C=CC(=O)N[C@@H]1Cn2c(c(-c3ccc(C(=O)Nc4ccccn4)cc3)c3c(N)ncnc32)C1=C
IC50 [1]: 0.5 nM
bioavailability [13]: 8.24%
IC50 (TMD8): 4 nM
IC50 (Ramos): 14300 nM

C=C1c2c(-c3ccc(Oc4ccc(O)cc4)cc3)c3c(N)ncnc3n2C[C@H]1N
Drug metabolism [9]: Metabolite_Detected
Drug metabolism [11]: Metabolite_Detected
Drug metabolism [10]: Metabolite_Detected

C=C1c2c(-c3ccc(Oc4ccccc4)cc3)c3c(N)ncnc3n2CC1NC(=O)/C=C/CN(C)C (stereo not drawn)
IC50 [1]: 4.3 nM

C=CC(=O)NCC(=O)NC1Cn2c(c(-c3ccc(Oc4ccccc4)cc3)c3c(N)ncnc32)C1=C (stereo not drawn)
IC50 [1]: 23.6 nM

C=C1c2c(-c3ccc(Oc4ccccc4)cc3)c3c(N)ncnc3n2C[C@H]1NC(=O)C#CC
IC50 [1]: 0.4 nM
Vdss (Rattus norvegicus [14]): 1.39 L/kg
t1/2 (Rattus norvegicus [15]): 32.4 min
Cmax [16]: 0.34 µg/mL
Tmax [17]: 15 min
AUC (Rattus norvegicus [12]): 0.557 µg·h/mL
F (Rattus norvegicus [18]): 35.8%
Drug metabolism [19]: Metabolite_Detected
Drug metabolism [20]: Metabolite_Detected
Drug metabolism [21]: Metabolite_Detected
Drug metabolism [22]: Metabolite_Detected
Drug metabolism [23]: Metabolite_Detected
Drug metabolism [24]: Metabolite_Detected
Drug metabolism [25]: Metabolite_Detected
Drug metabolism [26]: Metabolite_Detected
Drug metabolism [27]: Metabolite_Detected
Drug metabolism [28]: Metabolite_Detected

C=C1c2c(-c3ccc(Oc4ccccc4)cc3)c3c(N)ncnc3n2CC1NC(=O)CC (stereo not drawn)
IC50 [1]: 62.6 nM

C=CC(=O)N[C@@H]1Cn2c(c(-c3ccc(Oc4ccc(C(C)(C)C)cc4)cc3)c3c(N)ncnc32)C1=C
IC50 [1]: 3.7 nM

C=C1c2c(-c3ccc(Oc4ccccc4)cc3)c3c(N)ncnc3n2C[C@H]1NC(=O)C#CCO
Drug metabolism [10]: Metabolite_Detected
Drug metabolism [6]: Metabolite_Detected
Drug metabolism [7]: Metabolite_Detected

C=CC(=O)N[C@@H]1Cn2c(c(-c3ccc(Oc4ccc(O)cc4)cc3)c3c(N)ncnc32)C1=C
Drug metabolism [8]: Metabolite_Detected
Drug metabolism [9]: Metabolite_Detected
Drug metabolism [11]: Metabolite_Detected

C=C1c2c(-c3ccc(Oc4ccccc4)cc3)c3c(N)ncnc3n2CC1NC(=O)C#CC (racemic)
IC50 [1]: 2.1 nM

C=C1c2c(-c3ccc(Oc4ccccc4)cc3)c3c(N)ncnc3n2C[C@@H]1NC(=O)C#CC
IC50 [1]: 3.3 nM

C=CC(=O)N[C@H]1Cn2c(c(-c3ccc(Oc4ccccc4)cc3)c3c(N)ncnc32)C1=C
IC50 [1]: 6.1 nM
